Measurements: article PMC4407803 (Journal of medicinal chemistry, 2015)
Where two headings read alike, the source gives them in different places.

How the values were obtained:
[1] = system: Jurkat cells (human T-cell leukemia); assay: In vitro antiproliferative activity; type: cell-based; settings: 72 h, read-out: IC50 Jurkat
Procedure, shortened: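 Cells grown in RPMI-1640; 8 × 10^3 cells per well, pre-incubated 18 h at 37 °C, 5% CO2. Medium replaced with fresh medium containing test compound at several concentrations (from 10 mM DMSO stocks; DMSO ≤0.25% final), 72 h at 37 °C.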

[2] = system: BNL 1ME A.7R.1 hepatocellular carcinoma tumors; assay: In vivo antitumor activity, syngeneic hepatocellular carcinoma model; settings: Balb/c mice; for tumor growth inhibition vs control (significance): 5 mg/kg intraperitoneally daily
Procedure, shortened: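 Male Balb/c mice, 8 weeks old, injected subcutaneously in the dorsal region with 10^7 BNL 1ME A.7R.1 cells in 200 μL sterile PBS. At about 100 mm3, mice were randomized into four groups of 5. Tumors measured by caliper daily for 7 days; V = AB2/2.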

[3] = system: panel of seven human cancer cell lines; assay: Antiproliferative activity over the panel of seven human cancer cell lines; type: cell-based
Procedure, shortened: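 Jurkat, RS4;11 and HL-60 cells grown in RPMI-1640; MCF-7, A549, HeLa and HT-29 cells in DMEM; both media with 10% FBS plus penicillin/streptomycin. 8 × 10^3 cells/well settled 18 h at 37 °C, 5% CO2, then exposed to graded compound for 72 h. DMSO ≤0.25%. MTT viability read.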

HUVECs [4] = assay: Disruption of HUVEC capillary-like tubules on Matrigel; type: cell-based, human; settings: 1 h or 3 h incubation
Procedure, shortened: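 HUVECs isolated from umbilical cord veins, kept in M200 with low-serum growth supplement, and used at passages 1–6. Matrigel gelled 30 min at 37 °C, overlaid with 6 × 10^4 cells; tubules allowed to form for 6 h. Compound then added for 1 or 3 h. Five fields/well photographed at 10×. Image analysis quantified tubule length, mesh area/number, % area covered and branch points. Three independent experiments.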

[5] = Body weight during in vivo antitumor treatment; parameters: species or system Balb/c mice; settings: 3g at the higher dose (10 mg/kg ip)
PBL stimulated with PHA = assay: Cytotoxicity in noncancer cells, PHA-stimulated PBL; type: cell-based; settings: Homo sapiens, 72 h, read-out: IC50 PBLPHA
Procedure, shortened: (§1)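 Peripheral blood lymphocytes from healthy donors isolated on a Lymphoprep gradient, washed, held overnight at 1.0 × 10^6 cells/mL in RPMI-1640 with 10% FBS. Nonadherent cells reseeded at 5 × 10^5 cells/mL. PHA-stimulated set received 2.5 μg/mL PHA; resting set had no PHA. Graded compound for 72 h; viability by MTT.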

[6] = system: PBL not stimulated with PHA; assay: Cytotoxicity in noncancer cells, resting PBL; type: cell-based; settings: Homo sapiens, 72 h, read-out: IC50 PBLresting
Procedure, shortened: as §1

HeLa cells [7] = assay: Mitochondrial membrane potential; type: cell-based, human; settings: 24 or 48 h
Procedure, shortened: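 HeLa cells exposed to compound for 24 or 48 h, then stained with H2-DCFDA for reactive oxygen species. Fluorescence read by flow cytometry. Parallel JC-1 staining assessed mitochondrial membrane potential. Three independent experiments.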

HeLa cells [8] = assay: Western blot analysis of caspases and Bcl-2 family proteins; type: cell-based, human; settings: for Mcl-1 expression: 48 h, 100 and 250 nM
Procedure, shortened: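 Treated HeLa cells washed in cold PBS and lysed on ice for 30 min. Lysates cleared at 15000g, 4 °C, for 10 min; protein measured by BCA. 10 μg protein resolved on 7.5–15% SDS-PAGE and transferred to PVDF. Membranes blocked in 5% BSA/Tween-PBS overnight at 4 °C. Primary antibodies (e.g., Mcl-1) applied 2 h at room temperature, then peroxidase secondary for 60 min; ECL detection. β-actin reprobe used as loading control.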

[9] = system: chick embryo chorioallantoic membrane (CAM) blood vessels; assay: CAM assay in fertilized chicken eggs; type: in vivo
HUVECs [10] = assay: HUVEC motility; type: cell-based, human
Procedure, shortened: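 Primary cord-vein HUVECs (passages 1–6) grown to confluence (1 × 10^5 seeded) on 0.1% collagen type I. Monolayer scratched with a pipet tip, washed with PBS, then exposed to test compound. Wells photographed at intervals (6 and 24 h). Wound width measured in four areas and compared with initial width. Three independent experiments; significance versus untreated control.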

[11] = system: BL6-B16 murine melanoma tumor blood vessels; assay: Antivascular activity in vivo, CD31 vessel count in BL6-B16 melanoma; settings: 30 mg/kg ip, 24 h, C57BL/6 mice, P < 0.05
Procedure, shortened: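 Six-week-old C57BL/6 mice received 10^5 BL6-B16 melanoma cells in PBS subcutaneously in the dorsolateral flank. At 300 mm3 tumor volume, a single ip dose of 30 mg/kg in DMSO (50 μL) was given. Tumors excised 24 h later, OCT-embedded, frozen, cut into 4–5 μm cryosections. Stained with rat anti-mouse CD31 (1:200) and biotinylated anti-rat secondary. CD31+ vessels counted in 5 fields/section (40× objective); five mice/group.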

Jurkat and HeLa cells = assay: Flow cytometric analysis of cell cycle distribution; type: cell-based, human; settings: for lowest concentration giving a rise in G2/M cells: 24 h treatment
Procedure, shortened: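 5 × 10^5 HeLa or Jurkat cells exposed to graded compound concentrations for 24 h. Cells collected, fixed in ice-cold 70% ethanol, treated with lysis buffer containing RNase A and 0.1% Triton X-100, then stained with propidium iodide. DNA content measured by flow cytometry; phase distribution derived from DNA histograms.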

HeLa cells [12] = assay: Annexin-V/PI apoptosis assay; type: cell-based, human; settings: 24 or 48 h
Procedure, shortened: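 HeLa cells exposed to test compound for 24 or 48 h. Cells harvested and double-stained with annexin-V-FITC and PI. Surface phosphatidylserine exposure read by flow cytometry.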

[13] = read-out: average IC50 over the seven cell lines
[14] = read-out: IC50 values range in the seven cell lines

## COc1ccc(/C=C\c2cc(OC)c(OC)c(OC)c2)cc1O [CA-4, combretastatin A-4]
[1]
  IC50: 5 ± 0.6 nM

## COc1ccc(/C=C\c2cc(OC)c(OC)c(OC)c2)cc1OP(=O)([O-])[O-].[Na+].[Na+] [CA-4P, combretastatin A-4 phosphate, reference compound]
[2]
  tumor growth inhibition vs control (significance): significant relative to the control

## COC(=O)c1oc2ccccc2c1Nc1cc(OC)c(OC)c(OC)c1 [Compound 3a, Methyl 3-[(3,4,5-Trimethoxyphenyl)amino]benzofuran-2-carboxylate]
[3]; [13]
  IC50: 3300 nM

## COC(=O)c1oc2cc(OC)ccc2c1Nc1cc(OC)c(OC)c(OC)c1 [Compound 3g, Methyl 3-(3,4,5-Trimethoxyphenylamino)-6-methoxybenzofuran-2-carboxylate]
HUVECs [4]
  effect on preformed HUVEC tubule-like network: clearly disrupted the network of HUVECs
[5]
  body weight change during treatment: only a small decrease in body weight
PBL stimulated with PHA
  IC50: > 10 µM
[6]
  IC50: > 10 µM
[2]
  tumor growth inhibition vs control (significance): did not reach statistical significance
[2]; 10 mg/kg intraperitoneally daily
  reduction in tumor growth compared with vehicle: 44.5%
HeLa cells [7]
  ROS production (H2-DCFDA): production of significant amounts of ROS
  mitochondrial transmembrane potential (JC-1): time- and concentration-dependent increase in the proportion of cells with depolarized mitochondria
HeLa cells [8]
  caspase activation (immunoblot): activation of caspase-9 and caspase-3 in a time- and concentration-dependent manner
  Mcl-1 expression: strongly down-regulated
[3]; [14]
  IC50: 0.3 to 27 nM
[9]; 100 pmol/egg, without FGF
  blood vessel number, compound alone: did not induce blood vessels to increase in number
[9]; FGF 100 ng/egg, even at 1 pmol/egg
  FGF-induced increase of blood vessels: strongly reduced
HUVECs [10]; 6 h incubation
  concentration with statistically significant arrest of HUVEC motility: 25 nM
HUVECs [10]; after 24 h, lowest tested concentration
  concentration with highly significant arrest of HUVEC motility: 5 nM
HUVECs [10]; scratch wound
  HUVEC motility: very efficient in arresting cell motility
[11]
  reduction in number of CD31-positive tumor vessels: about 20%
Jurkat and HeLa cells
  lowest concentration giving a rise in G2/M cells: 60 nM
HeLa cells [12]
  apoptosis (annexin-V): accumulation of annexin-V positive cells

## CCOC(=O)c1oc2cc(OC)ccc2c1Nc1cc(OC)c(OC)c(OC)c1 [Compound 3h, Ethyl 3-(3,4,5-Trimethoxyphenylamino)-6-methoxybenzofuran-2-carboxylate]
[6]
  IC50: > 10 µM
HeLa cells [7]
  ROS production (H2-DCFDA): production of significant amounts of ROS
  mitochondrial transmembrane potential (JC-1): time- and concentration-dependent increase in the proportion of cells with depolarized mitochondria
HeLa cells [8]
  caspase activation (immunoblot): activation of caspase-9 and caspase-3 in a time- and concentration-dependent manner
  Mcl-1 expression: strongly down-regulated
[3]; [14]
  IC50: 13 to 100 nM
[3]; [13]
  IC50: 34 nM
Jurkat and HeLa cells; 24 h, at higher concentrations
  cells arrested in G2/M: more than 70%
Jurkat and HeLa cells
  lowest concentration giving a rise in G2/M cells: 60 nM
HeLa cells [12]
  apoptosis (annexin-V): accumulation of annexin-V positive cells

## COC(=O)c1oc2c(OC)cccc2c1Nc1cc(OC)c(OC)c(OC)c1 [Compound 3i, Methyl 3-(3,4,5-Trimethoxyphenylamino)-7-methoxybenzofuran-2-carboxylate]
[3]; [13]
  IC50: 370 nM

## CCOC(=O)c1oc2c(OC)cccc2c1Nc1cc(OC)c(OC)c(OC)c1 [Compound 3j, Ethyl 3-(3,4,5-Trimethoxyphenylamino)-7-methoxybenzofuran-2-carboxylate]
[3]; [13]
  IC50: 670 nM
